# Measured values reported in paper PMC8892239 (EFSA Journal, 2022).
# Values joined by “and” are separate entries in the source; they are usually repeats but may differ in a detail not shown here. Equal values may be shown once. Read-outs that look alike come from different tables or passages of the source.
# Key:
# [1] = Forced degradation of EQ in compound feed; format: physicochemical
# [2] = Antioxidant efficacy, storage of complete feed for sows; settings: for peroxide value after 3 months of storage: basal feed 47.3 meq O2/kg fat
# [3] = Stability of EQ in a vitamin/mineral premixture; format: physicochemical; settings: premixture with 5% EQ
# [4] = system: soil microflora; assay: Nitrogen Transformation Test, OECD 216
# Method in brief: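 Soil nitrogen transformation test per OECD 216, assessed on day 28. An effect was judged as deviation from control, with 25% as the criterion. A maximum variation below 15% was the validity criterion.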
# [5] = Antioxidant efficacy, storage of complete feed for chickens for fattening
# [6] = Risk characterisation
# Method in brief: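 For each compartment, a PNEC was derived by dividing the NOEC (or EC10 where indicated) by an assessment factor. Risk was expressed as the PEC/PNEC ratio.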
# [7] = Adsorption coefficient; format: physicochemical
# Method in brief: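 Koc estimated under GLP per OECD 121 from the HPLC retention time of the test compound. Runs were done at pH 6.5 and at pH 2.5 because the compound ionises at soil-relevant pH.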
# [8] = system: laying hens; assay: Tolerance study in laying hens; format: in vivo, HyLine Brown layers; settings: 50 mg ethoxyquin/kg feed
# [9] = system: dairy cows; assay: 36-day feeding study with lactating cows; format: in vivo, Holstein cows; settings: up to 10× the maximum recommended level, fed for 36 days
# [10] = system: Chironomus riparius; assay: Water-sediment test with spiked sediment, OECD 218, 28 days; format: in vivo; settings: nominal
# Method in brief: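 GLP static 28-day Chironomus riparius water–sediment test per OECD 218. The sediment was spiked at 62.5, 125, 250, 500 and 1,000 mg/kg sediment DW (nominal).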
# [11] = system: Brassica napus (oilseed rape); assay: Seedling emergence and seedling growth test, OECD 208; format: in vivo; settings: 21 days
# Method in brief: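 Soil was spiked with the test compound; measured concentrations were checked against nominal. From 50% emergence in controls, emergence, survival and visible phytotoxicity were recorded weekly for 21 days. At the end, emergence, survival, shoot fresh weight and visible damage were recorded. Effect concentrations were derived from dose–response curves.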
# [12] = system: Daphnia magna; assay: 21-day semi-static reproduction test; format: in vivo
# [13] = system: Daphnia magna; assay: 48-h semi-static acute toxicity test, OECD 202; format: in vivo; settings: read-out: 48h EC50 (immobilization)
# [14] = system: Lumbriculus variegatus; assay: Water-sediment test, OECD 225, 28 days; format: in vivo
# Method in brief: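 Lumbriculus variegatus test per OECD 225 in spiked artificial sediment, run for 28 days. Nominal levels were 18.8, 37.5, 75, 150, 300 and 600 mg/kg sediment DW, with four replicates each. An untreated control and a solvent control were run, six replicates each.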
# [15] = Residues of EQ and EQDM in fish flesh; format: in vivo; settings: Atlantic salmon, oral, 50 mg EQ/kg feed
# Method in brief: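 Flesh was sampled from 15 fish per group after 90 days of feeding. The parent compound and its dimer were quantified by HPLC with fluorescence detection.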
# [16] = Metabolism of 14C-EQ in liver slices; format: in vitro ADME, rat, laying hen and goat; settings: 10 and 100 µM, 37°C, 2 h
# [17] = Stability of EQ in complete feed for chickens for fattening; format: physicochemical; settings: 50, 150 or 500 mg EQ/kg feed
# [18] = system: Beagle dogs; settings: ref EFSA FEEDAP Panel, 2015, cited from earlier work
# [19] = ref EFSA FEEDAP Panel, 2015; cited from earlier work
# [20] = Residues of EQ and metabolites/TPs in piglet tissues; format: in vivo; settings: piglets
# [21] = Assessment of secondary poisoning
# [22] = control feed (0 mg EQ/kg), 42 days, mean ± SD, LOQs as above
smiles,measurement,setting,value
"CCOc1ccc2c(c1)C(C)=CC(C)(C)N2 [EQ, 6‐ethoxy‐1,2‐dihydro‐2,2,4‐trimethylquinoline]","share of the lost EQ identified as DMEQ, EQI and EQDM",[1]; H2O2,around 56%
same,EQ oxidised,"[1]; H2O2, after 4 h",83%
same,EQ oxidised,"[1]; H2O2, spontaneously",75%
same,EQ content after 3 months of storage,[2]; 25 mg EQ/kg feed (EQ25),completely disappeared
same,peroxide value after manufacturing,[2]; 25 mg EQ/kg feed (EQ25),0.89 meq O2/kg fat
same,peroxide value after 3 months of storage,[2]; 25 mg EQ/kg feed (EQ25),approx. 23.8
same,peroxide value after manufacturing,[2]; 50 mg EQ/kg feed (EQ50),1.36 meq O2/kg fat
same,reduction of EQ after 3 months of storage,[2]; 50 mg EQ/kg feed (EQ50),approx. 80%
same,peroxide value after 3 months of storage,[2]; 50 mg EQ/kg feed (EQ50),~13.6
same,EQ disappeared,"[3]; 90 days at 25°C, 60% RH",About 50%
same,time to a similar (about 50%) decline of EQ,[3]; at 40°C,8 days
same,deviation from control,"[4]; day 28, 10.70 mg test item/kg soil DW",< 25%
same,effect on soil nitrogen transformation,"[4]; day 28, highest tested concentration 10.70 mg test item/kg soil DW",no adverse effects
same,loss of EQ content in feed after 3 months,"[5]; 25–30°C, 55–65% RH, EQ = 50 mg EQ/kg feed (EQ50)",approximately 40%
same,range in which considered an efficacious antioxidant in feed,[5]; Panel's overall conclusion,25–50 mg/kg complete feed
same,"PEC/PNEC, fish farmed in land-based systems",[6],0.10
same,"PEC/PNEC, freshwater sediment",[6],0.02
same,"PEC/PNEC, marine sediment",[6],"1,550"
same,"PEC/PNEC, terrestrial compartment (earthworm)",[6],0.03
same,"PNEC, freshwater sediment",[6]; AF 10,"12,500 μg/kg"
same,"PNEC, terrestrial compartment (earthworm)",[6]; AF 10,"17,100 μg/kg"
same,"PNEC, freshwater compartment",[6]; AF 50,1.2 µg/L
same,"PEC/PNEC, freshwater compartment",[6]; EQ used in terrestrial animals,5
same,"PNECsed, marine sediment","[6]; equilibrium partitioning approach, AF 1,000",70.8 µg/kg
same,Koc (used for Phase II exposure assessment),[7],331 L/kg
same,Log Koc,[7]; pH 2.5,1.55
same,estimated Koc,[7]; pH 2.5,35
same,Log Koc,[7]; pH 6.5,2.52
same,estimated Koc,[7]; pH 6.5,331
same,margin of safety,[8],10 ×
same,effect on performance parameters,[9],had no influence on the performance parameters
same,EC10 development rate,[10],> 250 mg/kg sediment DW
same,NOEC development rate,[10],125 mg/kg sediment DW
same,NOEC emergence rate,[10],250 mg/kg sediment DW
same,"EC50, shoot fresh weight",[11],155.6 mg/kg
same,EC10,[12]; as used in risk characterisation,0.06 µg/mL
same,21-day EC10 (number of offspring per introduced and survived parent),"[12]; nominal concentrations, 95% confidence interval 46.9–76.0",0.0597 µg/mL
same,EC50,[13],2.48 µg/mL
same,EC10 for total number of worms/reproduction and total biomass per replicate,[14],148 mg test item/kg sediment DW and 148 ^* mg test item/kg sediment DW
same,NOEC for total number of worms and reproduction,[14],150 mg test item/kg sediment DW
same,mortality,[14]; 300 mg/kg sediment DW,50%
same,mortality,[14]; 600 mg/kg sediment DW,100%
same,concentration at 90 days,[15],40 ng/g
same,extent of metabolism,[16],metabolised extensively
same,number of metabolites identified,[16]; irrespective of origin,17
same,EQ losses,"[17]; after 90 days at 40°C, 75% RH",about 80%
same,EQ losses,"[17]; after 90 days, ambient conditions",30–50%
same,lowest NOAEL,"[18]; dogs, based on hepatocellular necrosis",2 mg/kg bw per day
same,maximum potentially safe concentration in feeds for dogs,[18],11 mg/kg complete feed
same,conclusion on toxicological profile,[19],"not genotoxic, carcinogenic, and does not cause developmental toxicity in the offspring"
same,residue in kidney,"[20]; control feed (0 mg EQ/kg), 42 days, mean ± SD, LOQs 1.5 to 2 µg EQ, EQDM, metabolite A/kg, 0.5 µg EQI/kg",˂ LOQ^( ^b ^)
same,residue in muscle,[20]; [22],˂ LOQ
same,residue in subcutaneous fat,[20]; [22],˂ LOQ
same,residue in muscle,"[20]; feed with 50 mg EQ/kg for 42 days, LOQs 1.5 to 2 µg EQ, EQDM, metabolite A/kg, 0.5 µg EQI/kg",˂ LOQ
same,PECfish/PNECoral,[21],1
same,NECoral,"[21]; from NOEC 80 mg/kg feed, assessment factor of 90",0.89 mg/kg
same,PECfish/PNECoral,[21]; listed as Ethoxyquin,1.0
